By EC50 is commonly meant the concentration at which the effect is half-maximal.

The values that follow come from ChEMBL document CHEMBL3351568, “2-Aminobenzoxazole ligands of the hepatitis C virus internal ribosome entry site” (Bioorg Med Chem Lett, 2014).

The target in this experiment is Internal ribosome entry site (IRES). Nature of the experiment: Binding affinity to HCV cyanine dye-labeled IRES subdomain 2a RNA by FRET assay in presence of tRNA. Also noted: species or system Hepacivirus hominis. In short, it runs like this: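 IRES subdomain IIa RNA target binding by FRET, following a previously described method. Compounds were titrated in triplicate experiments, and the data were averaged. EC50 came from fitting a single-site binding dose-response curve to the averaged data.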
As for `Nc1nc2ccc(NCc3ccccc3)cc2o1`, the EC50 came out at 27 µM.

`Nc1nc2ccc(Nc3ccccc3)cc2o1`: the 50% effective concentration (EC50) worked out at 90 µM.

`CN(C)CCCNc1ccc2nc(N)oc2c1`: the EC50 is 25 µM.

In the case of `CN(C)CCN(C)Cc1cccc2nc(N)oc12`, the EC50 was 190 µM.

On to `Nc1ccc2nc(NCCCN3CCOCC3)oc2c1`, for which the EC50 was found to be 43 µM.

For the molecule `CN(C)CCCNc1ccc2nc(NCCCN(C)C)oc2c1`, the EC50 was 63 µM.

Turning to `CN(C)CCCNc1nc2cc(N)ccc2o1`, the EC50 is 52 µM.

For the molecule `CN(CCC(=O)N(C)C)Cc1cccc2nc(N)oc12`, the EC50 came out at 600 µM.

With `CN(C)CCCNc1nc2ccc(N)cc2o1`, the EC50 was found to be 120 µM.

In the case of `Nc1ccc2nc(NCCCN3CCCCC3)oc2c1`, the concentration for a half-maximal effect (EC50) was found to be 47 µM.

Turning to `CN(C)CCNc1nc2ccc(N)cc2o1`, the EC50 was found to be 500 µM.

As for `CN(C)CCCNc1nc2cccc(N)c2o1`, the EC50 came to 31 µM.

For `Nc1ccc2nc(NCCN3CCCCC3)oc2c1`, the EC50 is 88 µM.

Turning to `CN(C)CCCNc1nc2ccccc2o1`, the concentration giving a half-maximal response (EC50) came out at 110 µM.
